How the values were obtained:
[1] = system: Mycobacterium tuberculosis; test: Antitubercular activity against Mycobacterium tuberculosis H37Rv ATCC 25618 assessed as streptomycin MIC incubated for 14 days in presence of streptomycin by MABA method; type: functional; details: H37Rv ATCC 25618, 336 h, time 14 day
Procedure, shortened: (§1)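 In Middlebrook 7H9 with 10% OADC, the reference drug (INH, RMP, SM or EMB) at 1 to 1/32 of its MIC alone was mixed with the test derivative fixed at 1/2 its MIC. 4 ml samples were inoculated with McFarland 1 suspension and incubated 14 days at 37 °C. MIC is the lowest drug concentration in combination that inhibited growth.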

[2] = system: Mycobacterium intracellulare; test: Antimycobacterial activity against Mycobacterium intracellulare assessed as inhibition of microbial growth incubated for 1 week by MABA method; type: functional; details: 168 h, time 1 weeks
Procedure, shortened: (§2)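 Microplate Alamar Blue assay using two-fold serial microdilution in Middlebrook 7H9 broth with 10% OADC, compounds 0.125–512 µg/ml from DMSO stocks. Inoculum came from fresh LJ culture, was adjusted to McFarland 1 and diluted 1:20. Plates were incubated 1 week at 37 °C, Alamar blue was added and plates were re-incubated 24 h. MIC was the lowest concentration preventing the blue-to-pink change. Each plate carried growth and sterile controls.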

[3] = system: Mycobacterium tuberculosis; test: Antitubercular activity against Mycobacterium tuberculosis H37Rv ATCC 25618 assessed as reduction in bacterial growth incubated for 14 days in presence of 1/2 x MIC rifampicin by MABA method; type: functional; details: H37Rv ATCC 25618, 336 h, time 14 day
Procedure, shortened: (§3)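 Checkerboard-type combination in Middlebrook 7H9 with 10% OADC. The test derivative at 1 to 1/32 of its MIC alone was mixed with the reference drug fixed at 1/2 its MIC. 4 ml samples were inoculated with McFarland 1 suspension and incubated 14 days at 37 °C. MIC is the lowest derivative concentration in combination that inhibited growth in liquid medium.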

[4] = system: Mycobacterium tuberculosis; test: Antitubercular activity against Mycobacterium tuberculosis H37Rv ATCC 25618 assessed as reduction in bacterial growth incubated for 14 days in presence of 1/2 x MIC isoniazid by MABA method; type: functional; details: H37Rv ATCC 25618, 336 h, time 14 day; procedure, shortened: as §3
[5] = system: Mycolicibacterium fortuitum; test: Antibacterial activity against Mycobacterium fortuitum assessed as inhibition of microbial growth incubated for 1 week by MABA method; type: functional; details: 168 h, time 1 weeks; procedure, shortened: as §2
[6] = system: Staphylococcus epidermidis; test: Antibacterial activity against Staphylococcus epidermidis ATCC 35984/RP62A assessed as bacterial growth inhibition measured after 18 hrs by two-fold serial microdilution method; type: functional
Procedure, shortened: (§4)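 Two-fold serial broth microdilution in MH II medium following modified CLSI procedures. Compounds were dissolved in DMSO and diluted in medium to at most 1% solvent, tested from 0.03125 to 512 μg/ml. Final inoculum 10^6 CFU/ml. MIC was taken as the lowest concentration with no visible growth after 18 h at 35 °C.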

[7] = system: Staphylococcus epidermidis; test: Antibacterial activity against Staphylococcus epidermidis ATCC 1457 assessed as bacterial growth inhibition measured after 18 hrs by two-fold serial microdilution method; type: functional; procedure, shortened: as §4
[8] = system: Mycobacterium tuberculosis; test: Antitubercular activity against Mycobacterium tuberculosis Spec.192 assessed as reduction in bacterial growth incubated for 14 days in presence of 1/2 x MIC isoniazid by MABA method; type: functional; details: Mycobacterium tuberculosis, 192, 336 h; time 14 day; procedure, shortened: as §3
[9] = system: Mycobacterium tuberculosis; test: Antitubercular activity against Mycobacterium tuberculosis H37Rv ATCC 25618 assessed as fractional inhibitory concentration index incubated for 14 days in presence of 1/2 x MIC streptomycin by MABA method; type: functional; details: time 14 day
Procedure, shortened: (§5)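 Interaction analysis in Middlebrook 7H9 with 10% OADC. Combination MICs came from mixing the derivative (1 to 1/32 MIC) with the reference drug at 1/2 MIC, and the reverse, after 14 days at 37 °C with McFarland 1 inoculum. FICI was calculated from the combination MIC values and the MICs alone.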

Caco-2 = test: Cytotoxicity against human Caco-2 cells assessed as LDH release at 100 uM incubated for 72 hrs by LDH assay; type: cell-based; details: caco-2, 72 h
Procedure, shortened: (§6)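 LDH release measured with a kit after 72 h exposure to 100 μM compound. Cells were seeded at 1×10^4 per well in DMEM or EMEM with 2% FBS. Absorbance was read at 490 nm. Release (%) = (A sample − A low control)/(A high control − A low control) × 100, with the Triton X-100 (1%) control taken as 100% release. Values are mean ± SD of three independent experiments run in triplicate.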

Pseudomonas aeruginosa = test: Antibacterial activity against Pseudomonas aeruginosa PAO1 assessed as bacterial growth inhibition measured after 18 hrs by two-fold serial microdilution method; type: functional; procedure, shortened: as §4
Staphylococcus aureus = test: Antibacterial activity against Staphylococcus aureus ATCC 6538 assessed as bacterial growth inhibition measured after 18 hrs by two-fold serial microdilution method; type: functional; procedure, shortened: as §4
HaCaT = test: Cytotoxicity against human HaCaT cells assessed as LDH release at 100 uM incubated for 72 hrs by LDH assay; type: cell-based; procedure, shortened: as §6
[10] = system: Mycobacterium tuberculosis; test: Antitubercular activity against Mycobacterium tuberculosis H37Rv ATCC 25618 assessed as reduction in bacterial growth incubated for 14 days in presence of 1/2 x MIC streptomycin by MABA method; type: functional; details: H37Rv ATCC 25618, 336 h, time 14 day; procedure, shortened: as §3
[11] = system: Mycobacterium tuberculosis; test: Antitubercular activity against Mycobacterium tuberculosis H37Rv ATCC 25618 assessed as isoniazid MIC incubated for 14 days in presence of isoniazid by MABA method; type: functional; details: H37Rv ATCC 25618, 336 h, time 14 day; procedure, shortened: as §1
Mycobacterium kansasii = test: Antibacterial activity against Mycobacterium kansasii assessed as inhibition of microbial growth incubated for 1 week by MABA method; type: functional; details: 168 h, time 1 weeks; procedure, shortened: as §2
[12] = system: Mycobacterium tuberculosis; test: Antitubercular activity against Mycobacterium tuberculosis Spec.192 assessed as reduction in bacterial growth incubated for 14 days in presence of 1/2 x MIC ethambutol by MABA method; type: functional; details: Mycobacterium tuberculosis, 192, 336 h; time 14 day; procedure, shortened: as §3
[13] = system: Mycobacterium tuberculosis; test: Antitubercular activity against Mycobacterium tuberculosis Spec.192 assessed as inhibition of microbial growth incubated for 1 week by MABA method; type: functional; details: Mycobacterium tuberculosis, 192, 168 h; time 1 weeks
Procedure, shortened: (§7)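 Microplate Alamar Blue assay in Middlebrook 7H9 broth with 10% OADC. Inoculum from fresh LJ culture was adjusted to McFarland 1 and diluted 1:20. DMSO stocks were two-fold serially diluted to final 0.125–512 µg/ml, with growth and sterile controls. Plates ran 1 week at 37 °C, then Alamar blue was added for 24 h. MIC is the lowest concentration preventing the blue-to-pink change.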

Escherichia coli = test: Antibacterial activity against Escherichia coli ATCC 25922 assessed as bacterial growth inhibition measured after 18 hrs by two-fold serial microdilution method; type: functional; procedure, shortened: as §4
[14] = system: Mycobacterium tuberculosis; test: Antitubercular activity against Mycobacterium tuberculosis Spec.192 assessed as ethambutol MIC incubated for 14 days in presence of ethambutol by MABA method; type: functional; details: Mycobacterium tuberculosis, 192, 336 h; time 14 day; procedure, shortened: as §1
[15] = system: Mycobacterium tuberculosis; test: Antitubercular activity against Mycobacterium tuberculosis H37Rv ATCC 25618 assessed as fractional inhibitory concentration index incubated for 14 days in presence of 1/2 x MIC rifampicin by MABA method; type: functional; details: time 14 day; procedure, shortened: as §5
[16] = Cytotoxicity against human HTB-140 cells assessed as LDH release at 100 uM incubated for 72 hrs by LDH assay; type: cell-based; details: htb-140, 72 h; procedure, shortened: as §6
Mycobacterium avium = test: Antimycobacterial activity against Mycobacterium avium assessed as inhibition of microbial growth incubated for 1 week by MABA method; type: functional; details: 168 h, time 1 weeks; procedure, shortened: as §7
[17] = system: Mycobacterium tuberculosis; test: Antitubercular activity against Mycobacterium tuberculosis Spec.192 assessed as isoniazid MIC incubated for 14 days in presence of isoniazid by MABA method; type: functional; details: Mycobacterium tuberculosis, 192, 336 h; time 14 day; procedure, shortened: as §1
[18] = system: Mycobacterium tuberculosis; test: Antitubercular activity against Mycobacterium tuberculosis H37Rv ATCC 25618 assessed as inhibition of microbial growth incubated for 1 week by MABA method; type: functional; details: H37Rv ATCC 25618, 168 h, time 1 weeks; procedure, shortened: as §7

Row | SMILES | MIC [1] | MIC [2] | MIC [3] | MIC [4] | MIC [5] | MIC [6] | MIC [7] | MIC [8] | fractional inhibitory concentration index (FICI) [9] | Activity (Caco-2) | MIC (Pseudomonas aeruginosa) | MIC (Staphylococcus aureus) | Activity (HaCaT) | MIC [10] | MIC [11] | MIC (Mycobacterium kansasii) | MIC [12] | MIC [13] | MIC (Escherichia coli) | MIC [14] | further results
1 | COc1ccc(-n2nnnc2Nc2cccc(Br)c2)cc1 | 0.25 µg/mL | 128 µg/mL | 0.5 µg/mL | 0.25 µg/mL | 256 µg/mL | > 256 µg/mL | > 256 µg/mL | 0.25 µg/mL | 0.5 | < 17% | > 256 µg/mL | > 256 µg/mL | 4.88% | 0.5 µg/mL | 0.5 µg/mL | 512 µg/mL | 0.5 µg/mL | 2 µg/mL | > 256 µg/mL | 1 µg/mL | fractional inhibitory concentration index (FICI) [15]: 0.5; Activity [16]: < 17%; MIC (Mycobacterium avium): 256 µg/mL; MIC [17]: 0.5 µg/mL; MIC [18]: 2 µg/mL
2 | COc1ccc(-n2nnnc2Nc2ccc(Br)cc2)cc1 | 0.25 µg/mL | 128 µg/mL | 0.5 µg/mL | 0.25 µg/mL | > 512 µg/mL | > 256 µg/mL | > 256 µg/mL | 0.25 µg/mL | 0.375 | Non-Toxic | > 256 µg/mL | > 256 µg/mL | 7.25% | 0.25 µg/mL | 0.5 µg/mL | 512 µg/mL | 0.25 µg/mL | 2 µg/mL | > 256 µg/mL | 1 µg/mL | fractional inhibitory concentration index (FICI) [15]: 0.5; Activity [16]: Non-Toxic; MIC (Mycobacterium avium): 512 µg/mL; MIC [17]: 0.5 µg/mL; MIC [18]: 2 µg/mL
